Screening results from PubChem BioAssay.
Only some compounds are listed: those with a hit (about 1.9% of all), similar ones and a draw of the others.
RanGTP-Imp inh – inhibitors of RanGTP-importin-beta interaction, primary screen, biochemical, FRET, CFP-Ran, YFP-importin-beta, homogeneous; Ran GTPase (GTP-bound) - importin-beta complex; cell-free CFP-Ran/YFP-importin-beta FRET ratio; inhibition, % (no concentration beside the values); 300,000 tested, 1.1% active;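 active = more than half of the replicate wells show a fall in the fluorescence ratio signal beyond about 16%, limit read from the data, passing the limit was not always enough; inconclusive = exactly half of the replicate wells pass the set limit; inactive = fewer than half of replicates pass the limit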;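 note: 0% = DMSO wells and 100% = Ran loaded with GDP instead of GTP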
Runt-CBFb FRET – inhibitors of RUNX1 Runt–CBFb binding, primary screen, biochemical, FRET, Cerulean-Runt, Venus-CBFb, uHTS; 220,000 tested, 0.46% active; Cerulean-Runt/Venus-CBFb FRET ratio 530/480, 1 h; inhibition, % at 20 µM; Runt-related transcription factor 1 (Homo sapiens) + Core-binding factor subunit beta …;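 active = inhibition over about 50% at 20 µM in the single-dose screen, limit read from the data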;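 note: 0% = DMSO wells and 100% = excess unlabeled CBFb competitor control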
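Assay system: Cerulean-tagged RUNX1 Runt domain (FRET donor) fusion protein / Amount: 100 nM each of Venus-CBFb and Cerulean-Runt domain / Medium: Tris buffer pH 7.5 with salts and BSA / Also added: Venus-CBFb 100 nM / Schedule: 1 h complex formation plus 1 h compound treatment, room temperature / Signal: FRET fluorescence / Read-out: loss of energy transfer signal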
Hck-Nef inh – inhibitors of Nef-activated human Hck kinase, primary screen, biochemical, Z-Lyte FRET, 384-well, Hck-YEEI; AID 463187, 2010; inhibition, % at 20 µM; Recombinant Hck-YEEI plus Nef, Z-Lyte FRET kinase assay; 220,000 tested, 0.68% active;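 active = Hck-Nef kinase inhibition above about 50%, limit read from the data; inactive = inhibition below that limit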;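 note: 0% = DMSO with Hck plus Nef and 100% = Hck alone without Nef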
Target sequence (P08631 whole entry, looked up): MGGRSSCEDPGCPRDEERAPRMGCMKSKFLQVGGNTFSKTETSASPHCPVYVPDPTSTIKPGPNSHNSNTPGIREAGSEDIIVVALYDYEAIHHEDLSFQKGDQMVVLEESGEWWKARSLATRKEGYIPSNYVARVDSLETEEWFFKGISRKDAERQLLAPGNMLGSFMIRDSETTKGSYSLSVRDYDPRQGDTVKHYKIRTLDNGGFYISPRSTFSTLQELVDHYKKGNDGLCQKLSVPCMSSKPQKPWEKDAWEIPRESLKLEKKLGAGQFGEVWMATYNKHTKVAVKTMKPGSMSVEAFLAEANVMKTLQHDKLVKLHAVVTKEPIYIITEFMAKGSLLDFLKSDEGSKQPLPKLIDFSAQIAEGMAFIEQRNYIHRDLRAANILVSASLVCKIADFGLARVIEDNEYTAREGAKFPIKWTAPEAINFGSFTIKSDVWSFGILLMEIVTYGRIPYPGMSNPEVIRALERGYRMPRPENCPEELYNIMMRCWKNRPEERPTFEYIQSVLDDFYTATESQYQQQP
Runt-SMMHC FRET – inhibitors of RUNX1 Runt–CBFb-SMMHC binding, primary screen, biochemical, FRET, Cerulean-Runt, Venus-CBFb-SMMHC, uHTS. Runt-related transcription factor 1 (Homo sapiens) + Core-binding factor subunit beta …. Cerulean-Runt/Venus-CBFb-SMMHC FRET ratio 530/480, 1 h. inhibition, % at 20 µM. 220,000 tested, 0.74% active. AID 1434, 2008;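 active = mean inhibition across duplicate retests at 20 µM reaching about 50%, limit read from the data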;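 note: 0% = DMSO wells and 100% = wells with excess untagged CBFb-SMMHC; inhibitors lower the FRET ratio by blocking Runt binding to CBFb-SMMHC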
* hit, by the source's call; ? = inconclusive; nt = no result shown; + = active, no number.

SMILES	RanGTP-Imp inh	Runt-CBFb FRET	Hck-Nef inh	Runt-SMMHC FRET
O=c1[nH]c2ccccc2nc1/C=C/c1ccc(O)cc1	?	-196	18	-16
CCOc1cccc(C2/C(=C(/O)c3ccc4c(c3)CC(C)O4)C(=O)C(=O)N2Cc2ccncc2)c1 (stereo unspecified)	4	nt	nt	nt
O=C(CN1CCOCC1)Nc1ccccc1Cl	-2	0	-2	-1
Cc1cccc2nc(-c3ccccc3)nc(N[C@@H](CO)c3ccccc3)c12	-3	-1	7	3
COc1ccc(N=CC=C2OC(C)(C)C(C)(C)O2)cc1OC	15*	4	15	-4
O=C(CSc1nc2scc(-c3ccccc3)c2c(=O)[nH]1)N1CCOCC1	-4	nt	nt	nt
CCN1CCN(Cc2c(O)ccc3c2O/C(=C\c2ccc(C)cc2)C3=O)CC1	22*	20	16	92*
N#CC1=C(N)Oc2cc(N)ccc2C1c1ccccc1Cl (stereo unspecified)	133*	nt	nt	nt
O=C(O)CCc1ccc(-c2ccc(F)cc2)n1CC1CCCO1 (stereo unspecified)	1	12	8	21
CCOc1ccc(-n2c(=O)c3c(C)c(C(=O)N(C)C)sc3n(CC(=O)Nc3ccccc3F)c2=O)cc1	19*	-6	20	0
CCN1CCN(c2nc3ccccn3c(=O)c2/C=C(\C#N)S(=O)(=O)c2ccccc2)CC1	77*	15	-6	12
O=C(Cn1nc(C(=O)O)c2ccccc2c1=O)Nc1ccc2c(c1)C(=O)c1ccccc1C2=O	-2	-4	2	-16
Cc1nn(C)cc1NC(=O)c1cc2nc(-c3ccco3)cc(C(F)(F)F)n2n1	3	2	16	6
Cc1ccc(Cl)cc1NC(=O)c1cc2ccccc2cc1O	4	-44	-105	-105
CSc1nsc(/C=C/Nc2ccc(C)c(C)c2)c1C#N	33*	-1	23	-7
CC(C)c1ccc(C2C3CSCC=C3C(C#N)=C(N)C2(C#N)C#N)cc1 (stereo unspecified)	16*	-9	4	-24
Nc1cccc2c(=O)c3ccccc3[nH]c12	64*	nt	nt	nt
COc1cc(NS(=O)(=O)c2ccc(NC(=O)Cc3ccccc3)cc2)nc(OC)n1	-2	nt	nt	nt
Cc1ccc2c(c1)C(=O)CCN2	?	-41	5	-152
CCOC(=O)c1c(NC(=O)CSc2nnc(-c3c[nH]c4ccccc34)n2CCOC)sc2c1CCCC2	-6	0	-5	-4
CC(=O)c1ccc(OCc2cc(C(=O)NCCc3ccc(Cl)cc3)no2)cc1	1	nt	nt	nt
Cc1csc(=O)n1CC(=O)OC(C)C(=O)Nc1cccc(Cl)c1 (stereo unspecified)	1	nt	nt	nt
CCC(=O)Nc1nn(C)c2nc3c(C)cccc3cc12	22*	18	23	86
Cc1nc2ccc([N+](=O)[O-])cc2c(=O)n1Cc1ccc(F)cc1	0	nt	nt	nt
O=C1c2ccccc2C(=O)N1CCCc1nc2ccccc2c(=O)n1Cc1ccco1	6	130*	0	7
SMILES	RanGTP-Imp inh	Runt-CBFb FRET	Hck-Nef inh	Runt-SMMHC FRET
O=C(Cc1cc(=O)oc2cc(O)ccc12)NC(Cc1ccc(Cl)cc1)C(=O)O (stereo unspecified)	50*	nt	nt	nt
CC(=O)Nc1ccc(S(=O)(=O)N2CCC(c3nc4c(nnn4Cc4ccccc4Cl)c(=O)[nH]3)CC2)cc1	1	nt	nt	nt
O=C(O)[C@H]1CCCC[C@H]1C(=O)Nc1ccc(S(=O)(=O)N2CCOCC2)cc1	17*	nt	nt	nt
COCCCn1c(=N)c(C(=O)NCC2CCCO2)cc2c(=O)n3ccccc3nc21 (stereo unspecified)	172*	12	+	65*
COc1ccc(-c2ccc(-c3noc(-c4ccccc4)n3)c(OC)n2)cc1	30*	6	2	21
CCOC(=O)c1c(NS(=O)(=O)c2cccc(OC)c2)sc2c1CCC2	-29	-15	7	69*
COc1cc(NC(=O)CN(C)CCOc2ccccc2)c(C)cc1[N+](=O)[O-]	0	nt	nt	nt
CSc1ccc(C2NC(=O)c3c(sc4c3CCN(C)C4)N2)cc1 (stereo unspecified)	112*	110*	10	64*
N#Cc1c2c(c(NCc3cccnc3)n3c1nc1ccccc13)CCC2	?	23	18	nt
CCS(=O)(=O)C1=NN2C(=N)/C(=C\c3ccc(OC(=O)c4ccco4)c(Br)c3)C(=O)N=C2S1	0	nt	nt	nt
Cc1cc(O)c(CN(C)C)c2c1C(=O)/C(=C/c1ccco1)O2	-46	nt	nt	nt
N#C/C(=C/c1ccc(N2CCCCCC2)o1)c1ccc(F)cc1	27*	nt	-2	nt
COCCn1c(=O)[nH]c2cc(C(=O)NCC3CCCO3)ccc2c1=O (stereo unspecified)	2	2	5	1
O=C(Cc1n[nH]c(=O)c2ccccc12)NCc1ccc(Cl)cc1	2	2	11	0
COc1ccc(CNC(=O)CSc2nnc(NC(=O)c3ccccc3F)s2)cc1	-1	nt	nt	nt
O=C(NCc1ccco1)c1ccc2nc3sc4c(c3c(=O)n2c1)CCCC4	62*	63*	11	63*
N=C1C(=O)OCC1c1ccccc1NC(=O)CN1CCOCC1 (stereo unspecified)	41*	-3	4	3
CC(C)(C)OC(=O)N[C@@H](COCc1ccccc1)C(=O)N[C@@H](CO)[C@H](O)[C@@H]1C[C@@H]1C(=O)NC1CCCCC1	-2	nt	nt	nt
Cn1c(=O)n(Cc2ccccc2F)c2ccccc21	40*	2	5	-1
COc1cccc(Nc2ccccc2C(=O)O)c1	2	0	13	1
COc1ccc(-c2ccc(CCC(=O)O)n2CC(C)C)cc1	2	27	12	51*
FC(F)(F)c1nnc2c(Sc3ccccc3)nc3ccccc3n12	6	4	1	10
Cc1cc(NS(=O)(=O)c2ccc(NC(=O)Nc3cccc(C(F)(F)F)c3)cc2)no1	-1	nt	nt	nt
Cc1ccc(C)c(NC(=O)C2CCCC2)c1	0	nt	nt	nt
Cc1cccc(C(=O)N=c2c(C#N)cc3c(=O)n4cccc(C)c4nc3n2Cc2ccco2)c1	112*	95*	28	nt
SMILES	RanGTP-Imp inh	Runt-CBFb FRET	Hck-Nef inh	Runt-SMMHC FRET
CCOCCCNC(=S)N1CCCN(c2nc3cc(C)c(C)cc3cc2C#N)CC1	58*	20	22	52*
N#Cc1c(N)sc2c1CCN(CCc1ccccc1)C2	46*	105*	-3	88*
Cc1ccccc1N=C1c2ccccc2C(=O)C1[N+](=O)[O-] (stereo unspecified)	?	-1	18	-1
O=c1cc(NCc2ccccc2)nc2n1CCCS2	20*	-4	3	1
CCCc1ccccc1OCCNS(=O)(=O)c1cc2c(cc1C)OCC(=O)N2	0	nt	nt	nt
c1ccc2[nH]c(CN3CCOCC3)nc2c1	0	0	2	1
CCCCN(CC)Cc1c(O)ccc2c3c(c(=O)oc12)CCC3	-3	37	+	73*
